In article PMC9233141 (ChemMedChem, 2022):
One block for each compound: values may come before it.

How the values were obtained:
PKN3 [1] = target: T1, PKN3 (Homo sapiens, UniProt Q6P5Z2); experiment: split-luciferase binding assay
[2] = system: kinases in lysates of SUM159 cells; experiment: MIB-MS kinome profiling; format: binding; conditions: 1 μM; for kinases on which activity was detected: threshold 5-fold change
NLK = conditions: read-out: Kd NLK; DiscoverX KinomeSCAN, prior annotation of PKIS2; cited from earlier work
ACVR1 = conditions: read-out: ACVR1 Kd; DiscoverX profiling; cited from earlier work
human kinome = conditions: at 1 μM, across the human kinome; cited from earlier work
GAK [3] = experiment: GAK FRET binding; conditions: compared to 14
PKN3 [4] = target: T1, PKN3; experiment: PKN3 NanoBRET in-cell target engagement; format: cell-based
Procedure, shortened: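 Full-length PKN3 with N-terminal NanoLuc (Gly-Ser-Ser-Gly linker) transiently expressed in HEK-293 cells for 20-30 hr at 37°C/5% CO2. Cells in Opti-MEM at 2 x 10^4/well are equilibrated 2 h with tracer K-5 (1000 nM final) and test compound. NanoBRET substrate and extracellular NanoLuc inhibitor are added, and donor/acceptor luminescence is read. IC50 comes from a variable-slope fit, normalised to controls when needed.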

GAK [5] = experiment: GAK NanoBRET; format: cell-based; conditions: NanoBRET GAK vs PKN3
GAK [6] = conditions: read-out: GAK activity in cells IC50; GAK NanoBRET; cited from earlier work
[7] = PKN3 IC50, SLCA assay (n=2), 8-point dose response

T1 sequence (Q6P5Z2 whole entry): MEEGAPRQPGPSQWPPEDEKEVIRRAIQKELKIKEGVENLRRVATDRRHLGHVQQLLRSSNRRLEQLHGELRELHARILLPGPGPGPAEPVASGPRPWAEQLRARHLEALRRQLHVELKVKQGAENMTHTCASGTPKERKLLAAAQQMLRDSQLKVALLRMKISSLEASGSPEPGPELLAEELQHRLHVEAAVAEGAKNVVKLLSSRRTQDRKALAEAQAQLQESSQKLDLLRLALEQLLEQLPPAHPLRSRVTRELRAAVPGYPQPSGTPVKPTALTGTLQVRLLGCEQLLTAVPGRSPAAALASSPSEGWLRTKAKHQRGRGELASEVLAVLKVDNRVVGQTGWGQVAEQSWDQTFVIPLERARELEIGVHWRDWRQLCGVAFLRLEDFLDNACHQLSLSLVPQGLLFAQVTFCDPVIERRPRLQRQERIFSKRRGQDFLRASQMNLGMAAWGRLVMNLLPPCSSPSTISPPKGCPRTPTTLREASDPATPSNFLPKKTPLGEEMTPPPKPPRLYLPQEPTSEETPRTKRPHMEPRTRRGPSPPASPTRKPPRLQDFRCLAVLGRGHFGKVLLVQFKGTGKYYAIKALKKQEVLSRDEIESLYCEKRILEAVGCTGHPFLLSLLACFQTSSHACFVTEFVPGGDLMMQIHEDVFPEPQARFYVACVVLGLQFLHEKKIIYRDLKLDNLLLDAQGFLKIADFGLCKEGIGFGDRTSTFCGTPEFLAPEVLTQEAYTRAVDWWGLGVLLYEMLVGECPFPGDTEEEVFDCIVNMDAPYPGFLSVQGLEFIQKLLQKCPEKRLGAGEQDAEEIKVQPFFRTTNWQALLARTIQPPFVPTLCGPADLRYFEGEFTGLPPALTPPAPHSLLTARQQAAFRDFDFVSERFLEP

Structure (SMILES): COc1cc(Nc2ccnc3ccc(C(F)(F)F)cc23)cc(OC)c1OC [Compound 2]
kinome profile [2]: narrow spectrum
kinases on which activity was detected [2]: GAK and RIPK2
Kd (NLK): < 1000 nM
Kd (ACVR1): 220 nM

Structure (SMILES): COc1cc(Nc2ccnc3cc(I)ccc23)cc(OC)c1OC [Compound 16, 7-iodo-N-(3,4,5-trimethoxyphenyl)quinolin-4-amine]
decrease in GAK activity (GAK [3]): 3 fold
IC50 (PKN3 [4]): 1300 nM
drop off in activity from cell free SLCA assay to NanoBRET (PKN3 [4]; PKN3): ~100 fold
more potent on GAK than PKN3 in cells (GAK [5]): 17 fold
kinome profile [2]: narrow spectrum
kinases on which activity was detected [2]: PKN3, NLK, GAK, AVCR1 and RIPK2
IC50 (GAK [6]): 74 nM

Structure (SMILES): CS(=O)(=O)CCNCc1ccc(-c2ccc3ncnc(Nc4ccc(OCc5cccc(F)c5)c(Cl)c4)c3c2)o1 [Lapatinib]
IC50 (PKN3 [1]; [7]): 5900 nM
PKN3 binding, in words (PKN3 [1]; SLCA assay): moderate activity

Structure (SMILES): CNC(=O)CN1CCC(Oc2cc3c(Nc4cccc(Cl)c4F)ncnc3cc2OC)CC1 [Sapitinib]
IC50 (PKN3 [1]; [7]): 44000 nM

Structure (SMILES): COc1cc2c(Nc3ccc(Cl)c(Cl)c3F)ncnc2cc1OC[C@@H]1C[C@@H]2CN(C)C[C@@H]2C1 [Tesevatinib]
IC50 (PKN3 [1]; [7]): 240 nM

Structure (SMILES): COc1cc2c(Nc3ccc(Br)cc3F)ncnc2cc1OCC1CCN(C)CC1 [Vandetanib]
IC50 (PKN3 [1]; [7]): 540 nM

Second part, led by results:

IC50 (PKN3 [1]; [7]): 42000 nM
Structure (SMILES): COc1cc2nccc(Oc3ccc(NC(=O)C4(C(=O)Nc5ccc(F)cc5)CC4)cc3)c2cc1OC [Cabozantinib]

IC50 (PKN3 [1]; PKN3 IC50, SLCA assay): 9 nM
Structure (SMILES): COc1cc(Nc2ccnc3cc(-c4ccncc4)ccc23)cc(OC)c1OC [Compound 3]
number of kinases inhibited >90% (human kinome): > 18 kinases
